In ChEMBL document CHEMBL4316631, “Anti-inflammatory Potential of Saponins from Aster tataricus via NF-κB/MAPK Activation” (J Nat Prod, 2019):

Tests used:
[1] = system: RAW264.7; experiment: Anti-inflammatory activity in mouse RAW264.7 cells assessed as inhibition of LPS-induced nitric oxide production at 50 uM preincubated for 30 mins followed by LPS-stimulation and measured after 24 hrs by Griess assay relative to control; assay type: functional
How it was run: (§1)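 RAW 264.7 macrophages stimulated with LPS; NO release quantified. Single-point screen at 50 μM; IC50 derived by nonlinear regression of sigmoidal dose–response curve, reported with 95% confidence intervals. Dexamethasone as positive control.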

[2] = system: RAW264.7; experiment: Anti-inflammatory activity in mouse RAW264.7 cells assessed as inhibition of LPS-induced nitric oxide production preincubated for 30 mins followed by LPS-stimulation and measured after 24 hrs by Griess assay; assay type: functional, cell-based; how it was run: as §1
[3] = system: RAW264.7; experiment: Cytotoxicity against mouse RAW264.7 cells assessed as reduction in cell viability at >50 uM measured after 24 hrs by MTT assay; assay type: cell-based; details: raw264.7, 24 h

Row | Structure (SMILES) | IC50 [2] [µM] | inhibition at 50 µM [1] [%] | Activity [3]
1 | C[C@@H]1O[C@@H](O[C@@H]2[C@@H](O[C@@H]3O[C@@H](C)[C@H](O[C@@H]4OC[C@@H](O)[C@H](O)[C@H]4O)[C@@H](O[C@@H]4OC[C@](O)(CO)[C@H]4O)[C@H]3O)[C@H](OC(=O)[C@]34CCC(C)(C)C[C@H]3C3=CC[C@@H]5[C@@]6(C)C[C@H](O)[C@H](O[C@@H]7O[C@H](CO[C@@H]8OC[C@H](O)[C@H](O)[C@H]8O)[C@@H](O)[C@H](O)[C@H]7O)C(C)(C)[C@@H]6CC[C@@]5(C)[C@]3(C)CC4)OC[C@H]2O)[C@H](O)[C@H](O)[C@H]1O | 42.1 | > 50 | –
2 | CC1(C)CC[C@]2(C(=O)O)[C@H](O)C[C@]3(C)C(=CC[C@@H]4[C@@]5(C)C[C@H](O)[C@H](O[C@@H]6O[C@H](CO[C@@H]7OC[C@H](O)[C@H](O)[C@H]7O)[C@@H](O)[C@H](O)[C@H]6O)C(C)(C)[C@@H]5CC[C@]43C)[C@@H]2C1 | > 50 | – | Non-Toxic
3 | C[C@@H]1O[C@@H](O[C@H]2[C@H](OC(=O)[C@]34CCC(C)(C)C[C@H]3C3=CC[C@@H]5[C@@]6(C)CC[C@H](O[C@@H]7O[C@H](CO[C@@H]8OC[C@H](O)[C@H](O)[C@H]8O)[C@@H](O)[C@H](O)[C@H]7O)C(C)(C)[C@@H]6CC[C@@]5(C)[C@]3(C)C[C@H]4O)OC[C@@H](O)[C@@H]2O)[C@H](O)[C@H](O)[C@H]1O[C@@H]1OC[C@H](O)[C@H](O[C@@H]2OC[C@@H](O)[C@H](O)[C@H]2O)[C@H]1O | 2.1 | > 50 | –

The next lines start with results.

Row | IC50 [2] [µM] | Structure (SMILES) | inhibition at 50 µM [1] [%] | Activity [3]
4 | 2.7 | C[C@@H]1O[C@@H](O[C@@H]2[C@@H](O)[C@H](O[C@@H]3[C@@H](O[C@@H]4OC[C@](O)(CO)[C@H]4O)[C@@H](O)[C@H](O[C@H]4[C@H](OC(=O)[C@]56CCC(C)(C)C[C@H]5C5=CC[C@@H]7[C@@]8(C)C[C@H](O)[C@H](O[C@@H]9O[C@H](CO[C@@H]%10OC[C@H](O)[C@H](O)[C@H]%10O)[C@@H](O)[C@H](O)[C@H]9O)C(C)(C)[C@@H]8CC[C@@]7(C)[C@]5(C)C[C@H]6O)OC[C@@H](O)[C@@H]4O)O[C@H]3C)OC[C@@H]2O)[C@H](O)[C@H](O)[C@H]1O | > 50 | –
5 | > 50 | CC1(C)CC[C@]2(C(=O)O[C@@H]3OC[C@@H](O)[C@H](O)[C@H]3O)[C@H](O)C[C@]3(C)C(=CC[C@@H]4[C@@]5(C)C[C@H](O)[C@H](O[C@@H]6O[C@H](CO[C@@H]7OC[C@H](O)[C@H](O)[C@H]7O)[C@@H](O)[C@H](O)[C@H]6O)C(C)(C)[C@@H]5CC[C@]43C)[C@@H]2C1 | – | Non-Toxic
6 | 0.01 | C[C@@H]1C[C@H]2[C@@H]3CCC4=CC(=O)C=C[C@]4(C)[C@@]3(F)[C@@H](O)C[C@]2(C)[C@@]1(O)C(=O)CO [DEXAMETHASONE] | – | –
7 | > 50 | C[C@@H]1O[C@@H](O[C@H]2[C@H](OC(=O)[C@]34CCC(C)(C)C[C@H]3C3=CC[C@@H]5[C@@]6(C)C[C@H](O)[C@H](O[C@@H]7O[C@H](CO[C@@H]8OC[C@H](O)[C@H](O)[C@H]8O)[C@@H](O)[C@H](O)[C@H]7O)C(C)(C)[C@@H]6CC[C@@]5(C)[C@]3(C)CC4)OC[C@@H](O)[C@@H]2O)[C@H](O)[C@H](O[C@@H]2OC[C@](O)(CO)[C@H]2O)[C@H]1O[C@@H]1OC[C@@H](O)[C@H](O)[C@H]1O | – | Non-Toxic
